High-throughput results from PubChem BioAssay.
CXCR6 block: inhibitors of human CXCR6 receptor; CHO-K1 PathHunter CXCR6 beta-arrestin, luminescence; 360,000 compounds, 0.36% hits; inhibition, % at 20 µM; O00574; AID 602244; in the data active = inhibition above about 34%, passing the limit was not always enough;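 also: antagonist mode with CXCL16 agonist at 10 nM final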
Target sequence (O00574 whole entry, looked up): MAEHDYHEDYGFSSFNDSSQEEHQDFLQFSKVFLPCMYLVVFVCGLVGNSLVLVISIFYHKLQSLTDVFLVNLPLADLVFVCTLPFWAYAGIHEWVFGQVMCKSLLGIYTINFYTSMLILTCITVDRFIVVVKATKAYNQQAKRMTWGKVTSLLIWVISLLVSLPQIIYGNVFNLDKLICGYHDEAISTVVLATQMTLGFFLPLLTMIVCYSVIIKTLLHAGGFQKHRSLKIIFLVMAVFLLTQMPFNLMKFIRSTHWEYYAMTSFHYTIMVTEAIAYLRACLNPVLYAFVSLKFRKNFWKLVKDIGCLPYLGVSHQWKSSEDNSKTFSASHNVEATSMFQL
EBI2 antag: blocks human EBI2 receptor beta-arrestin signaling | 360,000 compounds, 0.81% hits | inhibition, % at 5 µM | EBI2 beta-arrestin recruitment, luminescence, 7a,25-OHC stimulated; in the data active = inhibition above about 38%;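 also: enzyme fragment complementation signal reports receptor beta-arrestin coupling in cells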
APJ antag: blocks the human apelin receptor APJ; P35414; 330,000 compounds, 0.32% hits; CHO-K1 APJ beta-arrestin complementation, luminescence; inhibition, % at 20 µM;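 active = inhibition above about 40% at 20 µM, limit read from the data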;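 also: cells challenged with 10 nM apelin-13 agonist together with compound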
CCR6 antagonist: antagonists of human CCR6 receptor; P51684; CHO-K1 CCR6 PathHunter beta-arrestin, luminescence, CCL20-stimulated; inhibition, % at 20 µM; 340,000 compounds, 0.49% hits; AID 493098;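 active = compounds whose inhibition of the agonist-driven luminescence signal at 20 µM reaches about 50%, limit read from the data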;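 also: cells stimulated with CCL20 at 14 nM final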
Target sequence (P51684 whole entry, looked up): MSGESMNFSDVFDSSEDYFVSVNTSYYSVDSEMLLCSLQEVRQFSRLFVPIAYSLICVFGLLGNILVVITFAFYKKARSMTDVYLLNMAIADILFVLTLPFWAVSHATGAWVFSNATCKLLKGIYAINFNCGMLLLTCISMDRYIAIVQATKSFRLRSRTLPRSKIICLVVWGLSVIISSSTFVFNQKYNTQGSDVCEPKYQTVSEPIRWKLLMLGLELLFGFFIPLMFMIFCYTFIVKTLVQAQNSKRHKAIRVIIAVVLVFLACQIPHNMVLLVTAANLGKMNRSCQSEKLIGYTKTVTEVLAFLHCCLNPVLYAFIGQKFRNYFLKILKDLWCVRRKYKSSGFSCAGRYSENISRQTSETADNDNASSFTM
APJ ag: APJ receptor agonism; P35414; CHO-K1 APJ PathHunter beta-arrestin, luminescence; 0% DMSO wells, 100% apelin; activation, % at 20 µM; 330,000 compounds, 0.11% hits; AID 2520;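 active = activation more than six SD over the plate average, tested at 20 µM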
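Test system: CHO-K1 APJ beta-arrestin complementation cell line. Amount: cell density 1000 per well. Controls: DMSO negative, 10 nM Apelin-13 positive. Signal: luminescent beta-gal fragment complementation, chemiluminescent substrate. Read-out basis: agonist-driven arrestin binding to APJ. Timing: compound stimulation 90 min at 25 °C, detection 60 min.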
EBI2 conf: EBI2 (human) antagonism, single concentration confirmation; shares compounds with EBI2 antag; EBI2 beta-arrestin luminescence, 7a,25-OHC antagonism; inhibition, % at 5 µM; 2,400 compounds, 29% hits;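 active = inhibition of at least 50%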
EBI2 ag: activates EBI2, counter-screen for EBI2 antagonists. EBI2-expressing cells, agonist mode, luminescence, 60 min; 0% vehicle, 100% 7α,25-dihydroxycholesterol control. AID 652000. shares compounds with EBI2 antag. 2,400 tested, under 10 active. activation, % at 5 µM;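 active = activation of at least 50%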
bGal counter: inhibits E. coli beta-galactosidase, counter-screen for EBI2 antagonists | shares compounds with EBI2 antag | purified beta-galactosidase, luminescent Galacton Star, 15 min | inhibition, % at 5 µM | 2,400 compounds, 1% hits | AID 652176;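 active = replicate-average signal at least 3 plate SD below neutral wells, shown as high inhibition, flagging enzyme-inhibiting false positives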;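 also: higher means stronger loss of beta-gal luminescence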
Of the large screens only hits and unclear results are named; the others gave an inactive call (follow-up assays come after a bar, where shown). In the library only some 1.5% were active in any assay of this set; here they are far more common.

CCN1CCN(C(=O)/C=C/c2cccc(Cl)c2)CC1	EBI2 antag 75.1 | EBI2 conf inactive | EBI2 ag inactive | bGal counter inactive
CCc1ccc(N2C=C(C(=O)OC)C(c3cccc4ccccc34)C(C#N)=C2N)cc1 (stereo not given)	none (no result: CXCR6 block, APJ antag, CCR6 antagonist, APJ ag)
CCCc1c(-c2ccc(F)cc2F)ncn1Cc1cccc(-c2ccccc2)c1	none (no result: CXCR6 block, APJ antag, CCR6 antagonist, APJ ag)
COc1ccc(N2CCN(C(=O)c3ccc(C)cc3)CC2)c([N+](=O)[O-])c1	none
O=C(Nc1ccc(C(=O)N2CCOCC2)cc1)c1ccc([N+](=O)[O-])cc1	none
Cc1ccccc1OCC(=O)N1CCC2(CC1)CC(=O)c1ccccc1O2	none
COc1ccc(CN(Cc2ccc(OC)cc2)S(=O)(=O)c2ccc(-n3cnnn3)c(C)c2)cc1	EBI2 antag 45 | EBI2 conf inactive | EBI2 ag inactive | bGal counter inactive
Cc1ccc(-c2nnc(N3CCN(C(=O)COc4cccc(C)c4)CC3)c3ccccc23)cc1	EBI2 antag 63.1 | EBI2 conf inactive | EBI2 ag inactive | bGal counter inactive
O=C1NC(Cc2ccccc2)c2nc3ccc(F)cc3c(=O)n2-c2cc3ccccc3cc21 (stereo not given)	none (no result: APJ antag, CCR6 antagonist, APJ ag)
CCCc1nc2cc(C)c(Br)c(C)n2c1Cc1ccccc1OC	none (no result: APJ antag, CCR6 antagonist, APJ ag)
CC(=O)C[C@@H]1SC[C@H](c2ccccc2)N1S(=O)(=O)c1ccc(C)cc1	none (no result: CXCR6 block, APJ antag, CCR6 antagonist, APJ ag)
CCOC(=O)c1cccc(NC(=O)/C=C/c2cccc([N+](=O)[O-])c2)c1	none
O=C(NCc1ccccc1)c1ccc(C2SCC(=O)N2Cc2ccccc2)cc1 (stereo not given)	EBI2 antag 41 | EBI2 conf inactive | EBI2 ag inactive | bGal counter inactive
CCOC(=O)C1=C[C@@H](C2CCCC2)N(S(=O)(=O)c2ccc([N+](=O)[O-])cc2)[C@H]1c1ccccc1	none (no result: APJ antag, CCR6 antagonist, APJ ag)
COc1ccc(N2CCN(C(=O)COc3ccc4ccccc4c3)CC2)cc1	EBI2 antag 85 | EBI2 conf inactive | EBI2 ag inactive | bGal counter inactive
O=C(NC1CCCC1)C(c1ccccc1)n1c(-c2ccc3c(c2)CCO3)nc2ccccc21 (stereo not given)	none (no result: CXCR6 block, APJ antag, CCR6 antagonist, APJ ag)
COc1ccc(/C=C(/CC(=O)NCc2ccc(Cl)cc2)c2nc3ccccc3s2)cc1	EBI2 antag 39 | EBI2 conf inactive | EBI2 ag inactive | bGal counter inactive
O=C(NC1CC(=O)N(c2ccc(Cl)cc2)C1)N1CCN(C(=O)c2ccco2)CC1 (stereo not given)	EBI2 antag 66.4 | EBI2 conf inactive | EBI2 ag inactive | bGal counter inactive
O=C(COc1ccc(Br)cc1)N1CCN(c2ccccc2)CC1	EBI2 antag 82 | EBI2 conf 67 | EBI2 ag inactive | bGal counter inactive
Cc1ccc2oc(C(=O)N3CCC(O)(c4cccc(C(F)(F)F)c4)CC3)c(C)c2c1	EBI2 antag 56.9 | EBI2 conf inactive | EBI2 ag inactive | bGal counter inactive
CSc1ccc(C2=CC(=O)C[C@H](c3ccc(Cl)cc3)C2)cc1	EBI2 antag 66.8 | EBI2 conf 51.8 | EBI2 ag inactive | bGal counter inactive
Cc1ccccc1N=Nc1ccc(O)c2ncccc12	none (no result: APJ antag, APJ ag)
Cc1cccc2nc(-c3ccco3)c(Nc3ccccc3)n12	none
Cc1ccsc1C1Nc2ccc3ncccc3c2C2=C1C(=O)CC(C)(C)C2 (stereo not given)	EBI2 antag 94 | EBI2 conf 76 | EBI2 ag inactive | bGal counter inactive
Cc1ccc(S(=O)(=O)N2CC=C(C(=O)NCc3ccc(F)cc3)CC2)cc1	none (no result: CCR6 antagonist)
CCCc1nn(-c2ccccc2)c2c1C(c1cccs1)C(C#N)=C(N)O2 (stereo not given)	EBI2 antag 53 | EBI2 conf 60 | EBI2 ag inactive | bGal counter inactive
O=C(COc1ccc2ccccc2c1)N1CCN(c2ccccc2)CC1	EBI2 antag 50 | EBI2 conf inactive | EBI2 ag inactive | bGal counter inactive
COc1ccccc1Cc1c(-c2cccc(Br)c2)nc2c(C)cc(Br)cn12	none (no result: APJ antag, CCR6 antagonist, APJ ag)
CCc1c(C(=O)N/N=C/c2ccc(OCc3ccc(F)cc3)c(OC)c2)nnn1-c1nonc1N	none
CC1(C(=O)NCCC#N)CCN1C(=O)C1(c2ccccc2)CCCC1 (stereo not given)	none (no result: APJ antag, CCR6 antagonist, APJ ag)
O=C(O)c1ccc(N2C(=O)/C(=C/C=C/c3ccccc3)SC2=S)cc1	none
O=C(CN1CCN(S(=O)(=O)c2ccc(Br)cc2)CC1)N/N=C/c1ccco1	none
Cc1ccc(S(=O)(=O)N2CCN(C(=O)COC(=O)COc3ccccc3)CC2)cc1	none
c1ccc(CCNc2ncnc3scc(C4COc5ccccc5O4)c23)cc1 (stereo not given)	EBI2 antag 87 | EBI2 conf 55 | EBI2 ag inactive | bGal counter inactive
Cc1ccc(C(=O)Nc2ccccc2C(=O)NCc2ccco2)cc1S(=O)(=O)N1CCCCC1	EBI2 antag 44.3 | EBI2 conf inactive | EBI2 ag inactive | bGal counter inactive
Cc1ccc(-c2nnc(/C=C/c3ccccc3)o2)cc1	EBI2 antag 48.7 | EBI2 conf inactive | EBI2 ag inactive | bGal counter inactive
Cc1ccc(CNC(=O)c2ccc(COc3ccccc3)cc2)cc1	EBI2 antag 52 | EBI2 conf 56 | EBI2 ag inactive | bGal counter inactive
CCCn1c2ccccc2c2nnc(SCC(=O)Nc3cc(C)on3)nc21	none
Cc1cc(Cl)cc(Cl)c1OCCOc1cccc2cccnc12	EBI2 antag 56 | EBI2 conf inactive | EBI2 ag inactive | bGal counter inactive
COCCNc1nc(NCCOc2ccccc2Cl)c2sc(-c3ccccc3)cc2n1	EBI2 antag 40 (no result: APJ antag, CCR6 antagonist, APJ ag) | EBI2 conf inactive | EBI2 ag inactive | bGal counter inactive
Cn1cccc1CC(=O)N/N=C/c1ccc(C(C)(C)C)cc1	none
O=C1NC(Cc2ccccc2)c2nc3cc(F)c(F)cc3c(=O)n2-c2cc3ccccc3cc21 (stereo not given)	EBI2 antag 44 (no result: APJ antag, CCR6 antagonist, APJ ag) | EBI2 conf inactive | EBI2 ag inactive | bGal counter inactive
Cn1c(=O)c2c(nc(N/N=C/c3ccc(OC(=O)c4ccco4)cc3)n2Cc2ccccc2Cl)n(C)c1=O	EBI2 antag 54 | EBI2 conf inactive | EBI2 ag inactive | bGal counter inactive
CCc1ccc2oc(C(=O)N3CCN(C)CC3)cc(=O)c2c1	EBI2 antag 45 | EBI2 conf inactive | EBI2 ag inactive | bGal counter inactive
O=C(Nc1nc(-c2cccs2)cs1)c1ccc(S(=O)(=O)N2CCCC2)cc1	none
CC1(C(=O)NS(=O)(=O)c2ccc(F)cc2F)CCN1C(=O)CC(c1ccccc1)c1ccccc1 (stereo not given)	none (no result: APJ antag, CCR6 antagonist, APJ ag)
O=C(CSc1ccc2nnc(-c3ccccn3)n2n1)Nc1ccccc1	EBI2 antag 55 | EBI2 conf inactive | EBI2 ag inactive | bGal counter inactive
